Reference: ChEMBL document CHEMBL4325902, “Design, synthesis and biological evaluation of novel, orally bioavailable pyrimidine-fused heterocycles as influenza PB2 inhibitors” (Eur J Med Chem, 2019)

What was measured:
[1] = Cytotoxicity against MDCK cells assessed as reduction in cell viability after 5 days by CCK-8 assay; type: cell-based, Canis lupus familiaris; settings: dog
Procedure, shortened: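 MDCK cells seeded at 2×10^3 per well and grown overnight at 37°C, 5% CO2. Diluted compound (0.5% DMSO final) added without virus, then 5 days at 37°C. Viability read by CCK-8. CC50 is the concentration cutting viability to 50% of control, from a dose-response fit.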

[2] = Half life in human liver microsomes at 1 uM preincubated for 10 mins followed by NADPH addition measured up to 60 mins by LC/MS/MS analysis; type: ADME, Microsome
Procedure, shortened: (§1)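 Test compound at 1 µM with 0.5 mg/mL liver microsomal protein (CD-1 mouse, SD rat or human) in 100 mM potassium phosphate, pH 7.4. Preincubated 10 min at 37°C, then started with NADPH (1 mM generating system). Sampled at 0–60 min and stopped with cold acetonitrile containing internal standards. Compound loss gave T1/2. A no-NADPH control ran 60 min.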

[3] = Half life in Sprague-Dawley rat liver microsomes at 1 uM preincubated for 10 mins followed by NADPH addition measured up to 60 mins by LC/MS/MS analysis; type: ADME, Microsome; procedure, shortened: as §1
[4] = Half life in CD-1 mouse liver microsomes at 1 uM preincubated for 10 mins followed by NADPH addition measured up to 60 mins by LC/MS/MS analysis; type: ADME, Microsome; procedure, shortened: as §1
[5] = Clearance in CD-1 mouse at 0.5 mg/kg, iv; type: ADME, organism-based; settings: in vivo
Procedure, shortened: (§2)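 Male CD-1 mice, n=3 per dose, values are cohort means. Cassette PK: 0.5 mg/kg iv and 1 mg/kg po, both in 20% Solutol in water. Reported parameters are clearance, T1/2, Vd, AUC, Cmax, Tmax and %F.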

[6] = Half life in CD-1 mouse at 0.5 mg/kg, iv; type: ADME, organism-based; settings: in vivo; procedure, shortened: as §2
[7] = Volume of distribution in CD-1 mouse at 0.5 mg/kg, iv; type: ADME, organism-based; settings: in vivo; procedure, shortened: as §2
[8] = AUC in CD-1 mouse at 0.5 mg/kg, iv; type: ADME, organism-based; settings: in vivo; procedure, shortened: as §2
[9] = Cmax in CD-1 mouse at 1 mg/kg, po; type: ADME, organism-based; parameters: dose 1 mg/kg, route oral; settings: in vivo; procedure, shortened: as §2
[10] = Tmax in CD-1 mouse at 1 mg/kg, po; type: ADME, organism-based; settings: in vivo; procedure, shortened: as §2
[11] = AUC in CD-1 mouse at 1 mg/kg, po; type: ADME, organism-based; settings: in vivo; procedure, shortened: as §2
[12] = Oral bioavailability in CD-1 mouse at 1 mg/kg; type: ADME, organism-based; settings: in vivo; procedure, shortened: as §2
[13] = Clearance in CD-1 mouse at 1 mg/kg, iv; type: ADME, organism-based; settings: in vivo
Procedure, shortened: (§3)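 Male CD-1 mice, n=3 per dose, values are cohort means. Dosed 1 mg/kg iv and 10 mg/kg po, each in 20% Solutol in water. Reported parameters are Cl, T1/2, Vd, AUC, Cmax, Tmax and %F.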

[14] = Half life in CD-1 mouse at 1 mg/kg, iv; type: ADME, organism-based; settings: in vivo; procedure, shortened: as §3
[15] = Volume of distribution in CD-1 mouse at 1 mg/kg, iv; type: ADME, organism-based; settings: in vivo; procedure, shortened: as §3
[16] = AUC in CD-1 mouse at 1 mg/kg, iv; type: ADME, organism-based; settings: in vivo; procedure, shortened: as §3
[17] = Cmax in CD-1 mouse at 10 mg/kg, po; type: ADME, organism-based; parameters: dose 10 mg/kg, route oral; settings: in vivo; procedure, shortened: as §3
[18] = Tmax in CD-1 mouse at 10 mg/kg, po; type: ADME, organism-based; settings: in vivo; procedure, shortened: as §3
[19] = AUC in CD-1 mouse at 10 mg/kg, po; type: ADME, organism-based; settings: in vivo; procedure, shortened: as §3
[20] = Oral bioavailability in CD-1 mouse at 10 mg/kg; type: ADME, organism-based; settings: in vivo; procedure, shortened: as §3

Compound: O=C(O)[C@H]1C2CCC(CC2)[C@@H]1Nc1nc(-c2n[nH]c3ncc(F)cc23)nc2ccsc12
- CC50 at 120 h [1]: 0.2 µM
- half-life at 1 µM [2]: 1.28 h
- half-life at 1 µM [3]: 1.22 h
- half-life at 1 µM [4]: 0.683 h

Compound: O=C(O)[C@H]1C2CCC(CC2)[C@@H]1Nc1nc(-c2c[nH]c3ncc(F)cc23)nc2scnc12
- CC50 at 120 h [1]: 1.5 µM

Compound: N#Cc1csc2c(N[C@H]3C4CCC(CC4)[C@@H]3C(=O)O)nc(-c3c[nH]c4ncc(F)cc34)nc12
- CC50 at 120 h [1]: 0.7 µM

Compound: O=C(O)[C@H]1C2CCC(CC2)[C@@H]1Nc1nc(-n2ccc3ncc(F)cc32)ncc1F
- CC50 at 120 h [1]: 1.1 µM

Compound: Cn1cc(F)c2c(N[C@H]3C4CCC(CC4)[C@@H]3C(=O)O)nc(-c3c[nH]c4ncc(F)cc34)nc21
- CC50 at 120 h [1]: 0.6 µM

Compound: O=C(O)[C@H]1C2CCC(CC2)[C@@H]1Nc1nc(-c2c[nH]c3ncc(F)cc23)nc2cccc(F)c12
- CC50 at 120 h [1]: 1.8 µM

Compound: O=C(O)[C@H]1C2CCC(CC2)[C@@H]1Nc1nc(-c2c[nH]c3ncc(F)cc23)nc2ccsc12
- CC50 at 120 h [1]: 1.5 µM
- half-life at 1 µM [2]: 0.828 h
- half-life at 1 µM [3]: 0.87 h
- half-life at 1 µM [4]: 0.808 h
- clearance [5]: 18.9 mL/min/kg
- half-life [6]: 2 h
- Vd [7]: 2.4 L/kg
- AUC [8]: 1.01 µM·h
- Cmax [9]: 172 nM
- Tmax [10]: 0.4 h
- AUC [11]: 0.69 µM·h
- bioavailability [12]: 37%

Compound: O=C(O)[C@H]1C2CCC(CC2)[C@@H]1Nc1nc(-c2c[nH]c3ncc(F)cc23)nc2ccoc12
- CC50 at 120 h [1]: 6.2 µM

Compound: O=C(O)[C@H]1C2CCC(CC2)[C@@H]1Nc1nc(-c2c[nH]c3ncc(F)cc23)nc2c1CSC2
- CC50 at 120 h [1]: 4.4 µM

Compound: O=C(O)[C@H]1C2CCC(CC2)[C@@H]1Nc1nc(-c2c[nH]c3ncc(F)cc23)nc2c1CCC2
- CC50 at 120 h [1]: 10 µM

Compound: O=C(O)[C@H]1C2CCC(CC2)[C@@H]1Nc1nc(-c2c[nH]c3ncc(F)cc23)nc2c1CCS2
- CC50 at 120 h [1]: 5.6 µM

Compound: O=C(O)[C@H]1C2CCC(CC2)[C@@H]1Nc1nc(-c2n[nH]c3ncc(F)cc23)nc2c1SCC2
- CC50 at 120 h [1]: 4.9 µM
- half-life at 1 µM [2]: > 2.42 h
- half-life at 1 µM [3]: > 2.42 h
- half-life at 1 µM [4]: 1.71 h
- clearance [13]: 1.3 mL/min/kg
- half-life [14]: 3 h
- Vd [15]: 0.2 L/kg
- AUC [16]: 28.7 µM·h
- Cmax [17]: 32600 nM
- Tmax [18]: 0.67 h
- AUC [19]: 152 µM·h
- bioavailability [20]: 57%

Compound: O=C(O)[C@H]1C2CCC(CC2)[C@@H]1Nc1nc(-c2c[nH]c3ccc(F)cc23)ncc1F
- CC50 at 120 h [1]: 10 µM

Compound: O=C(O)[C@H]1C2CCC(CC2)[C@@H]1Nc1nc(-c2c[nH]c3ncc(F)cc23)nc2cccnc12
- CC50 at 120 h [1]: 7 µM

Compound: O=C(O)[C@H]1C2CCC(CC2)[C@@H]1Nc1nc(-c2c[nH]c3ncc(F)cc23)nc2c1CS(=O)(=O)C2
- CC50 at 120 h [1]: > 50 µM

Compound: Cc1cnc2c(N[C@H]3C4CCC(CC4)[C@@H]3C(=O)O)nc(-c3c[nH]c4ncc(F)cc34)nc2c1
- CC50 at 120 h [1]: 4.9 µM

Compound: O=C(O)[C@H]1C2CCC(CC2)[C@@H]1Nc1nc(-c2c[nH]c3ncc(F)cc23)nc2cc(F)cnc12
- CC50 at 120 h [1]: 1.4 µM

Compound: O=C(O)[C@H]1C2CCC(CC2)[C@@H]1Nc1nc(-c2c[nH]c3ncc(F)cc23)nc2c1CCCC2
- CC50 at 120 h [1]: > 50 µM

Compound: O=C(O)[C@H]1C2CCC(CC2)[C@@H]1Nc1nc(-c2c[nH]c3ncc(F)cc23)nc2[nH]ccc12
- CC50 at 120 h [1]: 15 µM

Compound: Cc1cccc2nc(-c3c[nH]c4ncc(F)cc34)nc(N[C@H]3C4CCC(CC4)[C@@H]3C(=O)O)c12
- CC50 at 120 h [1]: 4.7 µM

Compound: O=C(O)[C@H]1C2CCC(CC2)[C@@H]1Nc1nc(-c2c[nH]c3ncc(F)cc23)nc2c1S(=O)(=O)CC2
- CC50 at 120 h [1]: > 50 µM

Compound: O=C(O)[C@H]1C2CCC(CC2)[C@@H]1N1CCOc2cnc(-c3c[nH]c4ncc(F)cc34)nc21
- CC50 at 120 h [1]: > 50 µM

Compound: O=C(O)[C@H]1C2CCC(CC2)[C@@H]1Nc1nc(-c2c[nH]c3ncc(F)cc23)nc2cscc12
- CC50 at 120 h [1]: > 50 µM
- clearance [5]: 73.7 mL/min/kg
- half-life [6]: 1.3 h
- Vd [7]: 5.7 L/kg
- AUC [8]: 0.252 µM·h
- Cmax [9]: 29.2 nM
- Tmax [10]: 0.33 h
- AUC [11]: 0.0488 µM·h
- bioavailability [12]: 10%

Compound: Cc1cccc2nc(N[C@H]3C4CCC(CC4)[C@@H]3C(=O)O)nc(-c3c[nH]c4ncc(F)cc34)c12
- CC50 at 120 h [1]: 2.1 µM

Compound: O=C(O)[C@H]1C2CCC(CC2)[C@@H]1n1ccc2cnc(-c3c[nH]c4ncc(F)cc34)nc21
- CC50 at 120 h [1]: 4 µM

Compound: O=C(O)[C@H]1C2CCC(CC2)[C@@H]1Nc1nc(-c2c[nH]c3ncc(F)cc23)nc2cc(C(F)F)sc12
- CC50 at 120 h [1]: 3.3 µM

Compound: O=C(O)[C@H]1C2CCC(CC2)[C@@H]1Nc1nc(-c2c[nH]c3ncc(F)cc23)nc2nccnc12
- CC50 at 120 h [1]: 46 µM

Compound: O=C(O)[C@H]1C2CCC(CC2)[C@@H]1Nc1nc(-c2c[nH]c3ncc(F)cc23)nc2sccc12
- CC50 at 120 h [1]: 0.6 µM
- half-life at 1 µM [2]: 1.74 h
- half-life at 1 µM [3]: 1.52 h
- half-life at 1 µM [4]: 1.02 h
- Cmax [9]: 509 nM
- Tmax [10]: 0.83 h
- AUC [11]: 1.35 µM·h

Compound: O=C(O)[C@H]1C2CCC(CC2)[C@@H]1Nc1nc(-c2c[nH]c3ncc(F)cc23)nc2c1SCC2
- CC50 at 120 h [1]: 4.5 µM
- half-life at 1 µM [2]: 1.66 h
- half-life at 1 µM [3]: 1.92 h
- half-life at 1 µM [4]: 0.855 h
- clearance [13]: 13.8 mL/min/kg
- half-life [14]: 2.3 h
- Vd [15]: 2.3 L/kg
- AUC [16]: 2.79 µM·h
- Cmax [17]: 15000 nM
- Tmax [18]: 0.25 h
- AUC [19]: 19.5 µM·h
- bioavailability [20]: 71%

Compound: N#Cc1cn([C@H]2C3CCC(CC3)[C@@H]2C(=O)O)c2nc(-c3c[nH]c4ncc(F)cc34)ncc12
- CC50 at 120 h [1]: 5.4 µM

Compound: O=C(O)[C@H]1C2CCC(CC2)[C@@H]1n1cnc2cnc(-c3c[nH]c4ncc(F)cc34)nc21
- CC50 at 120 h [1]: 21.7 µM

Compound: O=C(O)[C@H]1C2CCC(CC2)[C@@H]1Nc1nc(-c2n[nH]c3ncc(F)cc23)nc2sccc12
- CC50 at 120 h [1]: 2.7 µM
- half-life at 1 µM [2]: 1.18 h
- half-life at 1 µM [3]: 1.08 h
- half-life at 1 µM [4]: 0.55 h

Compound: O=C(O)[C@H]1C2CCC(CC2)[C@@H]1Nc1nc(-c2c[nH]c3ncc(F)cc23)ncc1F [PIMODIVIR]
- CC50 at 120 h [1]: 12 µM
- half-life at 1 µM [2]: > 2.42 h
- half-life at 1 µM [3]: > 2.42 h
- half-life at 1 µM [4]: > 2.42 h
- clearance [13]: 30.9 mL/min/kg
- half-life [14]: 1.9 h
- Vd [15]: 7.1 L/kg
- AUC [16]: 1.36 µM·h
- Cmax [17]: 2050 nM
- Tmax [18]: 2.5 h
- AUC [19]: 13.4 µM·h
- bioavailability [20]: 100%
